Reference: ChEMBL document CHEMBL4196174, “Discovery of Indole Derivatives as Novel and Potent Dengue Virus Inhibitors” (J Med Chem, 2018)
Converted amounts (≈) assume the structure as drawn.

Tests used:
dengue virus type 2 [1] = assay: Antiviral activity against Dengue virus 2 Rega infected in African green monkey Vero cells assessed as reduction in viral yield after 4 days by qRT-PCR analysis; type: functional, organism-based
Procedure, shortened: (§1)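 Virus yield reduction in Vero cells (seeded 5×10^4/well). Next day infected with DENV (MOI 0.01) in assay medium (MEM, 2% FBS, 0.075% bicarbonate, 2 mM L-glutamine). After 1 h, input virus was removed and cells rinsed 3 times. Medium with 3- or 5-fold compound serial dilutions was then added. Incubation was 4 days (DENV-2, DENV-4) or 7 days (DENV-1, DENV-3). Supernatant viral RNA was measured by RT-qPCR, and EC50 obtained by logarithmic interpolation.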

Vero = assay: (§2) Cytotoxicity against African green monkey Vero cells assessed as cell growth inhibition after 4 days by MTS/PMS method; type: cell-based; details: chlorocebus sabaeus, vero, 96 h
Procedure, shortened: (§3)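 Cytotoxicity run as in the yield assay, but without virus. Vero cells (5×10^4/well) were exposed to 3- or 5-fold serial dilutions in MEM with 2% FBS. Viability was read by the MTS/PMS colorimetric method. CC50 was derived by logarithmic interpolation.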

[2] = (§4) Apparent permeability across apical to basolateral side in MDR1 transfected pig LLC-PK1 cells in absence of P-gp inhibitor GF120918; type: ADME, cell-based, Sus scrofa; details: llc-pk1
Procedure, shortened: (§5)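 Permeability measured in MDR1-transfected LLC-PK1 cells without the P-gp inhibitor GF120918.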

[3] = Protein binding in human plasma; type: ADME, cell-free; details: for fraction unbound: read-out: PPB (converted)
[4] = Protein binding in rat plasma; type: ADME, cell-free; details: for fraction unbound: read-out: PPB (converted)
[5] = Drug metabolism in human liver microsomes after 15 mins; type: ADME, microsome; details: for Drug metabolism: microsomes, 0.25 h; for metabolised at 0.25 h: liver microsomes, read-out: Drug metabolism
Procedure, shortened: (§6)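 Percentage of compound metabolized after 15 min incubation with human or rat liver microsomes.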

[6] = Drug metabolism in rat liver microsomes after 15 mins; type: ADME, microsome; details: for Drug metabolism: microsomes, 0.25 h; for metabolised at 0.25 h: liver microsomes, read-out: Drug metabolism; procedure, shortened: as §6
[7] = biological target: Voltage-gated inwardly rectifying potassium channel KCNH2 (Homo sapiens, UniProt Q12809); assay: Inhibition of human ERG
Cytochrome P450 1A2 = biological target: T1, Cytochrome P450 1A2 (Homo sapiens, UniProt P05177); assay: Inhibition of CYP1A2 (unknown origin); type: ADME
T1 sequence (P05177 whole entry): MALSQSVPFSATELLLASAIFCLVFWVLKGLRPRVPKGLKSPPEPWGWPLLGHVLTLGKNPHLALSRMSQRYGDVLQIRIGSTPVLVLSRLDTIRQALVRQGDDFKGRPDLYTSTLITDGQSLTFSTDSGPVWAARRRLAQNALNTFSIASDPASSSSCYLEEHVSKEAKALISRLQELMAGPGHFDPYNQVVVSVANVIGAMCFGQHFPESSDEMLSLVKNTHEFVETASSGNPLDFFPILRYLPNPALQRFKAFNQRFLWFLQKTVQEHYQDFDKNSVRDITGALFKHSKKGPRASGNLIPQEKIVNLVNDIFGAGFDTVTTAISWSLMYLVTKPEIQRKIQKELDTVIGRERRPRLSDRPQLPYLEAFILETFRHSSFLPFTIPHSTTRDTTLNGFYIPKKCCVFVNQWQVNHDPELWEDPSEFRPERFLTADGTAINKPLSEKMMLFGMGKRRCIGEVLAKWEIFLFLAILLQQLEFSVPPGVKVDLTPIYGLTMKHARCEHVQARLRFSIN

Cytochrome P450 2C19 = Cytochrome P450 2C19 (Homo sapiens, UniProt P33261); assay: Inhibition of CYP2C19 (unknown origin); type: ADME
Cytochrome P450 2C9 = Cytochrome P450 2C9 (Homo sapiens, UniProt P11712); assay: Inhibition of CYP2C9 (unknown origin); type: ADME
Cytochrome P450 2D6 = Cytochrome P450 2D6 (Homo sapiens, UniProt P10635); assay: Inhibition of CYP2D6 (unknown origin); type: ADME
Cytochrome P450 3A4 = Cytochrome P450 3A4 (Homo sapiens, UniProt P08684); assay: Inhibition of CYP3A4 (unknown origin); type: ADME
Salmonella typhimurium [8] = assay: Mutagenicity in Salmonella typhimurium in presence of human liver S9 fraction by Ames test; type: toxicity, organism-based; details: salmonella enterica subsp. enterica serovar typhimurium
Salmonella typhimurium [9] = assay: Mutagenicity in Salmonella typhimurium in absence of human liver S9 fraction by Ames test; type: toxicity, organism-based; details: salmonella enterica subsp. enterica serovar typhimurium
[10] = Solubility of the compound in DMSO solution at pH 7.4; type: physicochemical
Procedure, shortened: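 Solubility measured at pH 7.4, starting from a DMSO solution.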

[11] = as §2; type: cell-based; details: chlorocebus sabaeus, Vero cells; procedure, shortened: as §3
dengue virus type 1 = assay: Antiviral activity against Dengue virus 1 Djibouti D1/H/IMTSSA/98/606 infected in African green monkey Vero cells assessed as reduction in viral yield after 7 days by qRT-PCR analysis; type: functional, organism-based; details: Djibouti D1/H/IMTSSA/98/606, Vero, 168 h; procedure, shortened: as §1
dengue virus type 3 = assay: Antiviral activity against Dengue virus 3 H87 infected in African green monkey Vero cells assessed as reduction in viral yield after 7 days by qRT-PCR analysis; type: functional, organism-based; details: 168 h; procedure, shortened: as §1
dengue virus type 4 = assay: Antiviral activity against Dengue virus 4 DAKHD34460 infected in African green monkey Vero cells assessed as reduction in viral yield after 4 days by qRT-PCR analysis; type: functional, organism-based; details: 96 h; procedure, shortened: as §1
P-gp (MDR1) = assay: as §4; type: ADME, cell-based, Sus scrofa; details: LLC-PK1; procedure, shortened: as §5
[12] = Clearance in rat at 2.5 mg/kg, iv; type: ADME, organism-based; details: in vivo
Procedure, shortened: (§7)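 Rat PK. Intravenous dose was 2.5 mg/kg in PEG400/water 7/3. Oral dose was 10 mg/kg in PEG400.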

[13] = Volume of distribution at steady state in rat at 2.5 mg/kg, iv; type: ADME, organism-based; details: in vivo, read-out: Vdss; procedure, shortened: as §7
[14] = Half life in rat at 2.5 mg/kg, iv; type: ADME, organism-based; details: in vivo; procedure, shortened: as §7
[15] = Cmax in rat at 10 mg/kg, po; type: ADME, organism-based; design: dose 10 mg/kg, route oral; details: in vivo; procedure, shortened: as §7
[16] = AUClast in rat at 10 mg/kg, po; type: ADME, organism-based; design: dose 10 mg/kg, route oral, time 0 - last; details: in vivo; procedure, shortened: as §7
[17] = Oral bioavailability in rat at 10 mg/kg; type: ADME, organism-based; details: in vivo; procedure, shortened: as §7
[18] = Selectivity index, ratio of CC50 for African green monkey Vero cells to EC50 for Dengue virus 2 Rega; type: toxicity; details: read-out: Ratio CC50/EC50
dengue virus type 2 [19] = assay: Antiviral activity against Dengue virus 2 Rega infected in African green monkey Vero cells assessed as log10 reduction of viral RNA replication at nontoxic dose after 4 days by qRT-PCR analysis relative to control; type: functional
[20] = Half life in human liver microsomes; type: ADME, microsome

Sequence of Cytochrome P450 2C9 (P11712 whole entry): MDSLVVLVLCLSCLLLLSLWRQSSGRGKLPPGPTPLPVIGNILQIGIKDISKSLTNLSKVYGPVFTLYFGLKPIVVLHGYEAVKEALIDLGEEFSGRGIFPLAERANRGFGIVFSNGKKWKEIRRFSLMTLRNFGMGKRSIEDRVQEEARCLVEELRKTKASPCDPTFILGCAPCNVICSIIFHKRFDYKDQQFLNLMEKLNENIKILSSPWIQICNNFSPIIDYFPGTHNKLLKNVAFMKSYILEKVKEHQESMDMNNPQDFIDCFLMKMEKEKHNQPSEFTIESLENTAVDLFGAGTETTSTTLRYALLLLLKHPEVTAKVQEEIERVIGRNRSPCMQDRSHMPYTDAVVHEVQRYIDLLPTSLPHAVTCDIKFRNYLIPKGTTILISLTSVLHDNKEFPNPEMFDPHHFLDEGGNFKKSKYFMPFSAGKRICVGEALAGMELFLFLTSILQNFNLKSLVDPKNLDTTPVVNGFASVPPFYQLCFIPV
Sequence of Cytochrome P450 2D6 (P10635 whole entry): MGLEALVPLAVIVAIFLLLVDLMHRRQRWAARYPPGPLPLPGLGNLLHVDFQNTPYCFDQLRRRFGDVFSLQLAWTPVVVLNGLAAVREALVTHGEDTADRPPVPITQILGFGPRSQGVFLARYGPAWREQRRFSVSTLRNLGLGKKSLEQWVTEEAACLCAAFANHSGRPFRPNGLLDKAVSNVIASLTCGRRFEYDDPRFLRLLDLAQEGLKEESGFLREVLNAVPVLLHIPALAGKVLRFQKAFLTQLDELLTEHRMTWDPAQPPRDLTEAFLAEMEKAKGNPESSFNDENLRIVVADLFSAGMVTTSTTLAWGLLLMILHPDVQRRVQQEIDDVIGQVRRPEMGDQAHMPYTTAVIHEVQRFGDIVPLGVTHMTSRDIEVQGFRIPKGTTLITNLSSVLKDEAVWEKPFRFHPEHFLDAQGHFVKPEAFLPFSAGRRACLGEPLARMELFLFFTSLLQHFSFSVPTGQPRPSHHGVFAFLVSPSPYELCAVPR
Sequence of Cytochrome P450 2C19 (P33261 whole entry): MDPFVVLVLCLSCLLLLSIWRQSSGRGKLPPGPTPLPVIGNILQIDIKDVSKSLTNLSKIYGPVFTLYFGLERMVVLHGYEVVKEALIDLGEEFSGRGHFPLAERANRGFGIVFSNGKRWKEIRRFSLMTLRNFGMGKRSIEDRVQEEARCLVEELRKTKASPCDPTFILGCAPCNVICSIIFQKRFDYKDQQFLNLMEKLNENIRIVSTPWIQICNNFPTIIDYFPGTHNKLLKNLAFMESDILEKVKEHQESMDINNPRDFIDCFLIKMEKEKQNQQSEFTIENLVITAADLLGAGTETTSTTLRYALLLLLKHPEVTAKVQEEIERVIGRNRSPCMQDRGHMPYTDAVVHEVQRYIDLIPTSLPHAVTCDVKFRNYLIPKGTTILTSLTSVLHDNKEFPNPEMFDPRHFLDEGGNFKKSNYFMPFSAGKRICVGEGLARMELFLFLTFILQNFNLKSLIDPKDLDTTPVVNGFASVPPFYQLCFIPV
Sequence of Cytochrome P450 3A4 (P08684 whole entry): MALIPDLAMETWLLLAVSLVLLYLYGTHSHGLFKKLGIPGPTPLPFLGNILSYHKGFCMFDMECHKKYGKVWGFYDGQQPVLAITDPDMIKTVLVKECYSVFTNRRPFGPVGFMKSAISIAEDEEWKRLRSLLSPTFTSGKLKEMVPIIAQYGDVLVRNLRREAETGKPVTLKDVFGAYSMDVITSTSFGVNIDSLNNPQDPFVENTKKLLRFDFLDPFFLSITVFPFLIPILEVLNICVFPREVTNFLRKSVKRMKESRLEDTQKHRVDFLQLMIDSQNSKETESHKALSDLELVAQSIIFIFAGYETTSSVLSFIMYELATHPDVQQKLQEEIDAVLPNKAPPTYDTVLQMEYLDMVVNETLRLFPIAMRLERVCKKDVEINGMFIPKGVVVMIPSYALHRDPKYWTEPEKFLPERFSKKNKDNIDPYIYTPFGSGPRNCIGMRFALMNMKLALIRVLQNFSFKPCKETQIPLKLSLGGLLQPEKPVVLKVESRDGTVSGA
Sequence of Voltage-gated inwardly rectifying potassium channel KCNH2 (Q12809 whole entry): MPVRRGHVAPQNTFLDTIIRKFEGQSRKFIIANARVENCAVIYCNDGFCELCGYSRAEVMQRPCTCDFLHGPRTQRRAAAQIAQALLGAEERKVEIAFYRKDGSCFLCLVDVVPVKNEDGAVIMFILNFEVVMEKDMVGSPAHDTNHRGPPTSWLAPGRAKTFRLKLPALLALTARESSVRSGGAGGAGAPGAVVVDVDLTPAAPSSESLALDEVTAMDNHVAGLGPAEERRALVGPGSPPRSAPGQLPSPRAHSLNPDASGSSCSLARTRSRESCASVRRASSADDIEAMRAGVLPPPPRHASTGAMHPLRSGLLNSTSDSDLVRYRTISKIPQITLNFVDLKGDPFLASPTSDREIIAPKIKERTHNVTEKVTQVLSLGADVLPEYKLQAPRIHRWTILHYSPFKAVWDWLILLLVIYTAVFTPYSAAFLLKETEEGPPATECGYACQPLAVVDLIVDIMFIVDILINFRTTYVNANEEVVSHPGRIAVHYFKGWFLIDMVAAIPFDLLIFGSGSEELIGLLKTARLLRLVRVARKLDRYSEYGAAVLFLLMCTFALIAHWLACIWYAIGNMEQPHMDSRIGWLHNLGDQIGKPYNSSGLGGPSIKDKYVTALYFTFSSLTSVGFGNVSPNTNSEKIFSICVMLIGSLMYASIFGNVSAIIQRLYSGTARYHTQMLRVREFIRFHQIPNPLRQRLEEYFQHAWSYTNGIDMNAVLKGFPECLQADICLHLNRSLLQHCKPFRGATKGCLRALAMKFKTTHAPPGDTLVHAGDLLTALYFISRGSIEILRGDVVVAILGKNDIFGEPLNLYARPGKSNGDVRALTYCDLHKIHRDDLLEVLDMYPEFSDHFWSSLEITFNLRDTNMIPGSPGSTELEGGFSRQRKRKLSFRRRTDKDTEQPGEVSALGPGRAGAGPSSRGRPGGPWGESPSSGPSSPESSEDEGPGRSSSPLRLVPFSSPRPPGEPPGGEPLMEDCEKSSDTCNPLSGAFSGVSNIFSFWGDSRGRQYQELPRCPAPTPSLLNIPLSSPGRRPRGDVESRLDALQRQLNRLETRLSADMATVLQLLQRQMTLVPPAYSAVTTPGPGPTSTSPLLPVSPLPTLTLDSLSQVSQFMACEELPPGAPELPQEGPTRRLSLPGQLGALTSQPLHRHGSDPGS

| Structure (SMILES) | EC50 (dengue virus type 2 [1]; vero) [µM] | CC50 (Vero) [µM] | PPB [3] [%] | Drug metabolism [5] [%] | Drug metabolism [6] [%] | IC50 [7] [µM] | IC50 (Cytochrome P450 1A2) [µM] | IC50 (Cytochrome P450 2C19) [µM] | IC50 (Cytochrome P450 2C9) [µM] | IC50 (Cytochrome P450 2D6) [µM] | IC50 (Cytochrome P450 3A4) [µM] | Activity (Salmonella typhimurium [8]) | Activity (Salmonella typhimurium [9]) | CC50 at 96 h [11] [µM] | solubility ([10]; read-out: solubility) [µM] | Papp A→B (P-gp (MDR1)) [×10⁻⁶ cm/s] | fraction unbound [4] | metabolised at 0.25 h [5] [%] | EC50 (dengue virus type 2 [1]; Dengue virus, Rega, Vero, 96 h) [µM] | fraction unbound [3] | also measured |
| --- | --- | --- | --- | --- | --- | --- | --- | --- | --- | --- | --- | --- | --- | --- | --- | --- | --- | --- | --- | --- | --- |
| COc1cc(NC(C(=O)c2c[nH]c3ccccc23)c2ccccc2)cc(OC)c1 (racemic) | 0.007 | 16 | 99.8 | 11 | 63 | > 50 | 2.4 | 4 | 4.8 | > 10 | > 10 | Non-Toxic | Non-Toxic |  |  |  |  |  |  |  | Papp [2]: 7.5 ×10⁻⁶ cm/s; PPB [4]: 99.9% |
| COc1cc(NC(C(=O)c2c[nH]c3ccccc23)c2ccccc2)cc(OC)c1 (stereo in doubt; 12b) | 0.348 | 11 | 99.9 | 16 | 91 |  | 6.4 | 3 | 3 | > 10 | > 10 |  |  |  |  |  |  |  |  |  | solubility [10]: 9 µM (≈ 3.48 µg/mL); Papp [2]: 7.4 ×10⁻⁶ cm/s; PPB [4]: > 99.9% |
| COc1cc(NC(C(=O)c2c[nH]c3ccccc23)c2ccccc2)cc(OC)c1 (single isomer, unassigned; (+)) | 0.001 |  | 99.7 |  | 37 |  | 1.4 | 2.3 | 3.2 | > 10 | > 10 |  |  | 13 | 6 (≈ 2.32 µg/mL) | 7.6 | 0.002 | 14 |  |  | EC50 (dengue virus type 1): 0.047 µM; EC50 (dengue virus type 3): 0.092 µM; EC50 (dengue virus type 4): 1.9 µM; clearance [12]: 67 mL/min/kg; Vd [13]: 26 L/kg; half-life [14]: 4.7 h; Cmax [15]: 88 nM; AUC(0-t) [16]: 0.422 µM·h; bioavailability [17]: 7% |
| COc1ccc(NC(C(=O)c2c[nH]c3ccccc23)c2ccccc2)cc1OC (configuration not stated) |  |  |  |  |  |  |  |  |  |  |  | Non-Toxic | Non-Toxic | 29 |  |  |  |  | 0.078 |  | EC50 (dengue virus type 1): 1.6 µM; EC50 (dengue virus type 3): 29.4 µM; EC50 (dengue virus type 4): 4.5 µM; selectivity ratio [18]: 380; FC (dengue virus type 2 [19]): 3.8 |
| COc1cccc(NC(C(=O)c2c[nH]c3ccccc23)c2nc3ccccc3o2)c1 (configuration not stated) |  |  |  |  |  |  | 4.2 | 3.2 | 6.1 | > 10 | > 10 |  |  | 13 | 1 (≈ 0.397 µg/mL) | 5.6 | < 0.004 | 19 | 0.011 | < 0.002 | metabolised at 0.25 h [6]: 99% |
| COc1cc(NC(C(=O)c2c[nH]c3ccccc23)c2ccccc2)cc(OCCO)c1 (single isomer, unassigned; (+)) | 0.012 | 105 |  | 2 |  | > 50 | > 10 | 4.4 | 3.1 | > 10 | > 10 |  |  |  | 48 (≈ 20 µg/mL) | 1.8 | 0.008 |  |  | 0.01 | metabolised at 0.25 h [6]: 21%; clearance [12]: 35 mL/min/kg; Vd [13]: 5.8 L/kg; half-life [14]: 2.4 h; Cmax [15]: 706 nM; AUC(0-t) [16]: 7.32 µM·h; bioavailability [17]: 64% |
| COc1cc(NC(C(=O)c2c[nH]c3ccc(CCCO)cc23)c2ccccc2)cc(OC)c1 (configuration not stated) |  |  |  |  |  |  |  |  |  |  |  |  |  | 56 | 23 (≈ 10.2 µg/mL) |  |  |  | 0.096 |  | half-life [20]: 0.633 h |
| COc1cncc(NC(C(=O)c2c[nH]c3ccccc23)c2ccccc2)c1 (configuration not stated) |  |  |  |  |  | 3.5 | 2.8 | 2.5 | 3.3 | 8.4 | 0.05 | Non-Toxic | Non-Toxic | 20 | 42 (≈ 15 µg/mL) | 4.7 | 0.008 | 23 | 0.036 | 0.005 | metabolised at 0.25 h [6]: 86% |
